Assay results from different studies.
Each line is one published result; the experiments were not run side by side.
Target: 3-phosphoinositide-dependent protein kinase 1 (PDPK1, Homo sapiens, UniProt O15530)
Sequence (O15530 1-556, as in one of the studies): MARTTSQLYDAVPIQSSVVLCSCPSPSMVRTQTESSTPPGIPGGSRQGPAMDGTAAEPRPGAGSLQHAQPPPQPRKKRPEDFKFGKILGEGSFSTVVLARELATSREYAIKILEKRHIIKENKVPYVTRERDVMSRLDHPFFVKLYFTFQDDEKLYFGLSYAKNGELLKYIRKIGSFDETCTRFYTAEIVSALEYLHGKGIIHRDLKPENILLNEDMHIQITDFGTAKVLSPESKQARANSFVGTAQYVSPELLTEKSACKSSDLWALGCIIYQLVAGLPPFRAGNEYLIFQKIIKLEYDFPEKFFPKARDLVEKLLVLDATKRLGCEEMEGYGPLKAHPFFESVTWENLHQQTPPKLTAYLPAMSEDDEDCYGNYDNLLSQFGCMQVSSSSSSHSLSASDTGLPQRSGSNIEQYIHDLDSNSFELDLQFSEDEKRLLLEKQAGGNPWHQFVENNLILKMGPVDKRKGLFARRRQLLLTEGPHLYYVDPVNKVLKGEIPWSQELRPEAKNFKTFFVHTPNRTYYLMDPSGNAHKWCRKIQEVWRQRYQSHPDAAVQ

| SMILES | effect on | action | method | tested at | inhibition [%] |
| --- | --- | --- | --- | --- | --- |
| COc1cc2ncnc(Nc3ccc(Oc4ccccc4)cc3C)c2cc1OC | enzyme activity | inhibitor |  | 1 µM | -2 |
| Cc1ccc(Nc2nccc(N(C)c3ccc4c(C)n(C)nc4c3)n2)cc1S(N)(=O)=O | enzyme activity | inhibitor |  | 0.3 µM | 5 |
| CS(=O)(=O)Nc1cccc(-c2csc(NC(=O)CSc3nc4nccnc4c(=O)n3CCc3ccccc3)n2)c1 | enzyme activity | inhibitor |  | 10 µM | 7 |
| COc1cc(C[C@H]2C(=O)OC[C@@H]2Cc2ccc(OC)c(OC)c2)ccc1O | enzyme activity | inhibitor | ADP detection | 100 µM | 18.6 |
| CNC(=O)c1cc(Oc2ccc(NC(=O)Nc3ccc(Cl)c(C(F)(F)F)c3)cc2)ccn1 | enzyme activity | inhibitor |  | 0.3 µM | -2 |
| CN(C)C1CCN(CC#Cc2nn(C3CCCC3)c3nc(NCc4ccccc4)ncc23)C1 (centres unmarked) | enzyme activity | inhibitor | FRET | 10 µM | 3 |
| CCN(CC)CCNC(=O)c1c(C)[nH]c(/C=C2\C(=O)Nc3ccc(F)cc32)c1C | binding |  | competition with immobilised ligand | 10 µM | 71 |
| CC(C)COc1cccc(Cl)c1-c1cc2cnc(N)nc2nc1N1C[C@@H]2[C@@H](N)[C@@H]2C1 | enzyme activity | inhibitor | FRET | 25 µM | 0 |
| CCCCNc1ncc2c(-c3ccc(F)cc3)nn(C[C@H]3CC[C@H](N)CC3)c2n1 | target engagement in cells | inhibitor | chemoproteomics | 20 mM | 7.1 |
| CN1CC(Oc2cnc(C#N)cc2-c2ccn3nc(NC(=O)C4CC4)cc3c2)C1 | enzyme activity | inhibitor |  | 1 µM | 12 |
| CC/C(=N\NC(=O)NCc1cccc(O)c1)c1ccc(O)c(C)c1O | enzyme activity | inhibitor |  | 0.1 µM | -1.2 |
